Reference: ChEMBL document CHEMBL4376884, “Toward a Rational Design of Polyamine-Based Zinc-Chelating Agents for Cancer Therapies” (J Med Chem, 2020)
The source made the active and inactive calls. No cut-off for these calls is given here.

Experiments:
LN-229 [1] = assay: Cell cycle arrest in human LN229 cells assessed as cell accumulation at G1 phase at 10 uM incubated for 24 hrs by propidium iodide staining based flow cytometry analysis relative to control; format: functional
PC-3 [2] = assay: Cell cycle arrest in human PC3 cells assessed as cell accumulation at G1 phase at 10 uM incubated for 48 hrs by propidium iodide staining based flow cytometry analysis relative to control; format: functional
PC-3 [3] = assay: Inhibition of colony formation in human PC3 cells at 10 uM incubated for 4 hrs by crystal violet staining based colony counting method; format: functional, cell-based
How it was run: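 LN229 and PC3 cells treated for 4 h with compound (10 µM) or with etoposide (30 µM positive control), washed, trypsinized and replated at 3000 cells per 60-mm plate. Colonies grown 7–10 days, fixed and stained with 0.5% crystal violet in 70% ethanol, and counted. Reported as percent of control; four independent experiments, each in duplicate.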

MCF7 = assay: Induction of apoptosis in human MCF7 cells assessed as increase in caspase-3/7 activation at 10 uM incubated for 48 hrs by luminometric caspase-glo 3/7 assay; format: functional, cell-based
How it was run: (§1)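 Cells in RPMI or DMEM with 10% heat-inactivated FBS and penicillin/streptomycin, 37 °C, 5% CO2, treated with 10 µM compound for 48 h. Caspase-3 and caspase-7 activity read by luminescent Caspase-Glo 3/7 assay, reported as fold induction over untreated cells; mean ± SD of three independent experiments, each in triplicate.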

PC-3 [4] = assay: Cell cycle arrest in human PC3 cells assessed as cell accumulation at S phase at 10 uM incubated for 48 hrs by propidium iodide staining based flow cytometry analysis relative to control; format: functional
U-87 MG [5] = assay: Antiproliferative activity against human U87MG cells assessed as reduction in cell viability at 10 uM incubated for 48 hrs by cell titer-glo assay; format: functional, cell-based; details: U-87MG ATCC
How it was run: (§2)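 Cells plated and treated 24 h later with 10 µM compound for 48 h; viable cells quantified by CellTiter-Glo ATP luminescence. Expressed as percentage of viable cells relative to untreated; mean ± SD of three independent experiments, each in triplicate.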

Homo sapiens [6] = species on record: Homo sapiens; assay: Antiproliferative activity against human JMV2 cells assessed as reduction in cell viability at 10 uM incubated for 48 hrs by cell titer-glo assay; format: functional, cell-based; how it was run: as §2
LN-229 [7] = assay: Induction of cellular senescence in human LN229 cells assessed as larger volume of cell at 10 uM incubated for 24 hrs by phase contrast microscopy; format: functional, cell-based
How it was run: (§3)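 LN229 and PC3 cells, 12×10^4 per well in 6-well plates, treated with 10 µM compound for 24 h. Senescence-associated β-gal staining: fixed in 2% formaldehyde/0.2% glutaraldehyde for 10 min at RT, stained with 1 mg/mL X-gal at 37 °C for 24 h without CO2. Blue cells counted in at least 10 fields at 10x and given as percent of total; four independent experiments. Morphology viewed by phase contrast at ×100.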

LN-229 [8] = assay: Antiproliferative activity against human LN229 cells assessed as reduction in cell viability at 10 uM incubated for 48 hrs by cell titer-glo assay; format: functional, cell-based; how it was run: as §2
LN-229 [9] = assay: Induction of cellular senescence in human LN229 cells assessed as increase in beta-gal-positive cells at 10 uM incubated for 24 hrs by X-Gal staining based microscopic assay relative to control; format: functional
LN-229 [10] = assay: Induction of cell morphological changes in human LN229 cells assessed as random membrane blebbing at 10 uM incubated for 24 to 48 hrs by phase contrast microscopy; format: functional, cell-based
How it was run: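 LN229 and PC3 cells exposed to 10 µM compound for the indicated time-points, then imaged live by phase-contrast microscopy for morphology.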

Jurkat [11] = assay: Antiproliferative activity against human Jurkat cells assessed as reduction in cell viability at 10 uM incubated for 48 hrs by cell titer-glo assay; format: functional, cell-based; how it was run: as §2
U-87 MG [12] = assay: Induction of apoptosis in human U87MG cells assessed as increase in caspase-3/7 activation at 10 uM incubated for 48 hrs by luminometric caspase-glo 3/7 assay; format: functional, cell-based; details: U-87MG ATCC; how it was run: as §1
LN-229 [13] = assay: Cell cycle arrest in human LN229 cells assessed as cell accumulation at G1 phase at 10 uM incubated for 48 hrs by propidium iodide staining based flow cytometry analysis relative to control; format: functional
Jurkat [14] = assay: Cell cycle arrest in human Jurkat cells assessed as decrease in cell accumulation at G2 phase at 10 uM incubated for 24 hrs by propidium iodide staining based flow cytometry analysis; format: functional
LN-229 [15] = assay: Antiproliferative activity against human LN229 cells assessed as reduction in cell viability at 10 uM incubated for 48 hrs in presence of Fe3+ ion by MTT assay; format: functional, cell-based
How it was run: (§4)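 LN229 and PC3 cells plated, then 24 h later given 10 µM compound with or without 15 µM ZnCl2, CuCl2, FeCl2 or FeCl3 for 48 h. Medium replaced, MTT (12 mM solution) added for 4 h, formazan dissolved in DMSO, absorbance read at 540 nm. Percent viable versus untreated; mean ± SD of three experiments in triplicate.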

LN-229 [16] = assay: Antiproliferative activity against human LN229 cells assessed as reduction in cell viability incubated for 48 hrs by cell titer-glo assay; format: functional, cell-based; details: LN-229, 48 h
How it was run: (§5)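 Dose-response: cells plated, treated 24 h later for 48 h, then ATP measured by CellTiter-Glo luminescence. IC50 given as mean ± SD from three independent experiments, each in triplicate. Fibroblasts came from individuals. Cells were kept in RPMI or DMEM with 10% heat-inactivated FBS and penicillin/streptomycin at 37 °C, 5% CO2.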

PC-3 [17] = assay: Induction of cellular senescence in human PC3 cells assessed as cells with irregular shape at 10 uM incubated for 24 hrs by phase contrast microscopy; format: functional, cell-based; how it was run: as §3
Z-138 = assay: Antiproliferative activity against human Z138 cells assessed as reduction in cell viability at 10 uM incubated for 48 hrs by cell titer-glo assay; format: functional, cell-based; how it was run: as §2
Homo sapiens [18] = species on record: Homo sapiens; assay: Antiproliferative activity against human UPN2 cells assessed as reduction in cell viability at 10 uM incubated for 48 hrs by cell titer-glo assay; format: functional, cell-based; how it was run: as §2
U-87 MG [19] = assay: Cell cycle arrest in human U87MG cells assessed as decrease in cell accumulation at G2 phase at 10 uM incubated for 24 hrs by propidium iodide staining based flow cytometry analysis; format: functional; details: U-87MG ATCC
LN-229 [20] = assay: Induction of cellular senescence in human LN229 cells assessed as cells with irregular shape at 10 uM incubated for 24 hrs by phase contrast microscopy; format: functional, cell-based; how it was run: as §3
LN-229 [21] = assay: Cell cycle arrest in human LN229 cells assessed as cell accumulation at S phase at 10 uM incubated for 24 hrs by propidium iodide staining based flow cytometry analysis relative to control; format: functional
PC-3 [22] = assay: Antiproliferative activity against human PC3 cells assessed as reduction in cell viability at 10 uM incubated for 48 hrs in presence of Cu2+ ion by MTT assay; format: functional, cell-based; how it was run: as §4
LN-229 [23] = assay: Antiproliferative activity against human LN229 cells assessed as reduction in cell viability at 10 uM incubated for 48 hrs in presence of Fe2+ ion by MTT assay; format: functional, cell-based; how it was run: as §4
LN-229 [24] = assay: Induction of apoptosis in human LN229 cells at 10 uM incubated for 24 to 48 hrs by annexin V-FITC and propidium iodide staining based flow cytometric analysis; format: functional, cell-based
Jurkat [25] = assay: Antiproliferative activity against human Jurkat cells assessed as reduction in cell viability incubated for 48 hrs by cell titer-glo assay; format: functional, cell-based; how it was run: as §5
LN-229 [26] = assay: Cell cycle arrest in human LN229 cells assessed as cell accumulation at S phase at 10 uM incubated for 48 hrs by propidium iodide staining based flow cytometry analysis relative to control; format: functional

Structure (SMILES) | Activity (LN-229 [1]) [%] | Activity (PC-3 [2]) [%] | inhibition (PC-3 [3]) | Activity (MCF7) | Activity (PC-3 [4]) [%] | Activity (U-87 MG [5]) | Activity (Homo sapiens [6]) | Activity (LN-229 [7]) | Activity (LN-229 [8]) | Activity (LN-229 [9]) | Activity (LN-229 [10]) | Activity (Jurkat [11]) | Activity (U-87 MG [12]) | Activity (LN-229 [13]) [%] | Activity (Jurkat [14]) | Activity (LN-229 [15]) | IC50 (LN-229 [16]) [µM] | Activity (PC-3 [17]) | Activity (Z-138) | Activity (Homo sapiens [18]) | other results
CN(CCNCc1ccccn1)CCNCc1ccccn1 | 62.1 | 57.2 | inactive | Active | 7.2 | Active | Active | Active | Active | Active | Active | Active | Active | 66.1 | Active | Active | 6.84 | Active | Active | Active | Activity (U-87 MG [19]): Active; Activity (LN-229 [20]): Active; Activity (LN-229 [21]): 15.6%; Activity (PC-3 [22]): inactive; Activity (LN-229 [23]): Active; Activity (LN-229 [24]): Active; IC50 (Jurkat [25]): 1.99 µM; Activity (LN-229 [26]): 13.5%
c1ccc(CNCCN(CCNCc2ccccn2)Cc2ccc3ccccc3c2)nc1 | 63.1 | 73.4 | inactive | Active | 7.7 | Active | Active | Active | Active | 90% | Active | Active | Active | 74.7 | Active | Active | 6.3 | Active | Active | Active | Activity (U-87 MG [19]): Active; Activity (LN-229 [20]): Active; Activity (LN-229 [21]): 14.8%; Activity (PC-3 [22]): inactive; Activity (LN-229 [23]): Active; Activity (LN-229 [24]): Active; IC50 (Jurkat [25]): 3.17 µM; Activity (LN-229 [26]): 10.8%
